2 compounds from ChEMBL document CHEMBL1123549, “Detection of N-acetyl-p-benzoquinone imine produced during the hydrolysis of the model phenacetin metabolite N-(pivaloyloxy)phenacetin” (J Med Chem, 1986) can be followed below.

Assay type in all cases: ADME
Data set [1] in a line: Pseudo-first-order rate constant for the decomposition of compound at 25 degree C in presence of HCl at pH 2.62. The conditions noted are these: buffer. An outline of the steps:
(§1)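 Hydrolysis run in 5 vol % CH3CN-H2O, ionic strength 0.50 M (KCl), HCl solution, (25.0 ± 0.1) °C. pH meter readings corrected as pH = reading − 0.05, calibrated on standardized HCl. Progress followed by repetitive UV absorbance scans. Absorbance vs. time at 266.5 and 245 nm fit by least squares to the rate equation for two consecutive first-order processes, giving pseudo-first-order rate constants.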

The nature of data set [2]: Pseudo-first-order rate constant for the decomposition of compound at 25 degree C in presence of HCl at pH 2.31. The conditions noted are these: buffer. An outline of the steps: as §1
A short description of data set [3]: (§2) Pseudo-first-order rate constant for the decomposition of compound at 25 degree C in presence of HCl at pH 1.00. The conditions noted are these: buffer. Put shortly: as §1
Data set [4] can be described thus: Pseudo-first-order rate constant for the decomposition of compound at 25 degree C in presence of HCl at pH 1.59. The conditions noted are these: buffer. Put shortly: as §1
A short description of data set [5]: (§3) Pseudo-first-order rate constant for the decomposition of compound at 25 degree C in presence of HCl at pH 2.00. Conditions: buffer. An outline of the steps:
as §1

Data set [6] is described as follows: Pseudo-first-order rate constant for the decomposition of compound at 25 degree C in presence of HCl at pH 1.30. The conditions noted are these: buffer, pH 1.3. Put shortly:
as §1

Data set [7] can be described thus: Pseudo-first-order rate constant for the decomposition of compound at 25 degree C in presence of KOAc/HCl at pH 4.60. Conditions: buffer, pH 4.6. An outline of the steps: (§4)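 Hydrolysis followed by UV absorbance (repetitive scans; traces at 266.5 and 245 nm) at 25.0 ± 0.1 °C in 5 vol % CH3CN-H2O, ionic strength 0.50 M (KCl). Media were HCl solutions, or acetate or phosphate buffers at 0.01 M total buffer. Meter pH was corrected by subtracting 0.05. Rate constants came from fitting absorbance vs. time to a first-order or two-consecutive-first-order equation.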

The nature of data set [8]: Pseudo-first-order rate constant for the decomposition of compound at 25 degree C in presence of K2HPO4/[…]/HCl at pH 5.75. Conditions: buffer. Put shortly:
as §4

Data set [9] can be described thus: Pseudo-first-order rate constant for the decomposition of compound at 25 degree C in presence of K2HPO4/[…]/HCl at pH 7.55. Conditions: buffer. An outline of the steps: as §4
Data set [10] can be described thus: Pseudo-first-order rate constant for the decomposition of compound at 25 degree C in presence of K2HPO4/[…]/HCl at pH 6.77. Conditions: buffer. An outline of the steps: as §4
Data set [11] is described as follows: Pseudo-first-order rate constant for the decomposition of compound at 25 degree C in presence of HCl at pH 3.02. Conditions: buffer. Put shortly:
as §4

Data set [12] can be described thus: Pseudo-first-order rate constant for the decomposition of compound at 25 degree C in presence of KOAc/HCl at pH 5.64. Conditions: buffer. An outline of the steps:
as §4

Data set [13] in a line: as §2. Conditions: buffer. Put shortly: as §4
This is another data set of the same source.

Data set [14] in a line: Pseudo-first-order rate constant for the decomposition of compound at 25 degree C in presence of HCl at pH 2.00; Too fast to measure by conventional methods. Conditions: buffer. Put shortly: as §4
Data set [15] in a line: as §3. The conditions noted are these: buffer. Put shortly: as §4
The source holds these as a separate data set.

Data set [16] in a line: Pseudo-first-order rate constant for the decomposition of compound at 25 degree C in presence of HCl at pH 1.00; Too fast to measure by conventional methods. The conditions noted are these: buffer. Put shortly: as §4
Data set [17] in a line: Pseudo-first-order rate constant for the decomposition of compound at 25 degree C in presence of KOAc/HCl at pH 3.71. Conditions: buffer. Put shortly:
as §4

Regarding `CC(=O)N=C1C=CC(=O)C=C1`, the “k''” value in data set [1] amounted to 0.000575 s⁻¹; in [2] it was 0.000703 s⁻¹; in data set [3], 0.00639 s⁻¹; in data set [4], 0.0019 s⁻¹; in [5], 0.000977 s⁻¹; in data set [6], 0.0034 s⁻¹.

For the compound `CCOc1ccc(N(OC(=O)C(C)(C)C)C(C)=O)cc1`, the k0 came to 0.0263 s⁻¹ in [7]; 0.0226 s⁻¹ in data set [8]; 0.0214 s⁻¹ in data set [9]; 0.0219 s⁻¹ in [10]; 0.0205 s⁻¹ in [11]; 0.0224 s⁻¹ in data set [12]. The values for the k0 in data set [13], in data set [15] and in data set [17] were 0.0271 s⁻¹, 0.0252 s⁻¹ and 0.0246 s⁻¹, respectively. Further, the “k'” value in data set [7] is 0.0037 s⁻¹; in data set [8], 0.000303 s⁻¹; in [9], 0.0000288 s⁻¹; in data set [10], 0.0000512 s⁻¹; in data set [11], 0.155 s⁻¹; in [12], 0.000394 s⁻¹. Moreover, the “k'” value in [14] was “Too fast to measure by conventional methods”; in data set [16], “Too fast to measure by conventional methods”; in [17], 0.0246 s⁻¹. In addition, the “k''” value in [7] turned out to be 0.000642 s⁻¹; in data set [8], 0.00287 s⁻¹; in [3] it was 0.00606 s⁻¹; in data set [11], 0.000476 s⁻¹; in [5], 0.000996 s⁻¹; in [12] it was 0.00261 s⁻¹. Besides, in [17], the “k''” value amounted to 0.000471 s⁻¹.
